Reference: ChEMBL document CHEMBL1782004, “Pyrimidine nucleotides with 4-alkyloxyimino and terminal tetraphosphate δ-ester modifications as selective agonists of the P2Y(4) receptor” (J Med Chem, 2011)
Active and inactive are the calls of the source. No cut-off for these calls is given here.

What was measured:
P2Y purinoceptor 2 [1] = biological target: T1, P2Y purinoceptor 2 (Homo sapiens, UniProt P41231); assay: Agonist activity at human recombinant P2Y2 receptor expressed in human 1321N1 cells assessed as [3H]inositol phosphate production after 30 mins by scintillation proximity assay; format: functional, cell-based
T1 sequence (P41231 whole entry): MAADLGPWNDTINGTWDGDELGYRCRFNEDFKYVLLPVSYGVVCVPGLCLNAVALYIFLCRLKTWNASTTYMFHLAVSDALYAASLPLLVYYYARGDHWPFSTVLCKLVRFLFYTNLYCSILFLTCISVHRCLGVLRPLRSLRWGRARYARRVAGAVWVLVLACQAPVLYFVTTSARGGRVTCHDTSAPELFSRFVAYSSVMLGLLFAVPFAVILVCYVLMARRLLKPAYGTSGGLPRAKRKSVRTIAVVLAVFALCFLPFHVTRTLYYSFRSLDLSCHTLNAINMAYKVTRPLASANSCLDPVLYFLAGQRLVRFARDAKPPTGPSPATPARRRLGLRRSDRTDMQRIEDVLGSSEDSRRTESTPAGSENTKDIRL
How it was run: (§1)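 Stable 1321N1 human astrocytoma lines expressing human P2Y2, P2Y4 or P2Y6 were seeded at 20,000 cells/well two days ahead. Cells were then challenged with agonist in HEPES pH 7.3/HBSS containing LiCl for 30 min at 37°C. The reaction was stopped with ice-cold 50 mM formic acid and [3H]inositol phosphates were read by SPA.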

P2Y purinoceptor 4 [2] = biological target: T2, P2Y purinoceptor 4 (Homo sapiens, UniProt P51582); assay: Agonist activity at human recombinant P2Y4 receptor expressed in human 1321N1 cells assessed as [3H]inositol phosphate production after 30 mins by scintillation proximity assay; format: functional, cell-based
T2 sequence (P51582 whole entry): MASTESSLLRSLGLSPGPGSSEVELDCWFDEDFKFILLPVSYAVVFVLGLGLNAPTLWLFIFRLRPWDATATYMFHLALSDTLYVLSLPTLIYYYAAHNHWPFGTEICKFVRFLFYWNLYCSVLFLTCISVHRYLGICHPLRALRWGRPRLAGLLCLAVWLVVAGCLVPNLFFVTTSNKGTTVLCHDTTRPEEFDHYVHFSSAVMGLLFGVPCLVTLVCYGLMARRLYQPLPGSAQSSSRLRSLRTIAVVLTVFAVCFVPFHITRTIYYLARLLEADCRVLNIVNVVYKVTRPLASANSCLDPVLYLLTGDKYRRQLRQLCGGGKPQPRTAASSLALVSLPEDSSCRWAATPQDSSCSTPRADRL
How it was run: as §1, with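 “ahead. They were labelled for 16 h with 1.0 μCi myo-[3H]inositol in serum-free, inositol-free DMEM.” for “ahead.”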

P2Y purinoceptor 2 [3] = biological target: T1, P2Y purinoceptor 2; assay: Ratio of EC50 for human recombinant P2Y2 receptor expressed in human 1321N1 cells to EC50 for human recombinant P2Y4 receptor expressed in human 1321N1 cells; format: cell-based
1321-N1 = assay: Ratio of EC50 for human recombinant P2Y6 receptor expressed in human 1321N1 cells to EC50 for human recombinant P2Y4 receptor expressed in human 1321N1 cells; format: cell-based
P2Y purinoceptor 6 [4] = biological target: T3, P2Y purinoceptor 6 (Homo sapiens, UniProt Q15077); assay: Agonist activity at human recombinant P2Y6 receptor expressed in human 1321N1 cells assessed as [3H]inositol phosphate production after 30 mins by scintillation proximity assay; format: functional, cell-based
T3 sequence (Q15077 whole entry): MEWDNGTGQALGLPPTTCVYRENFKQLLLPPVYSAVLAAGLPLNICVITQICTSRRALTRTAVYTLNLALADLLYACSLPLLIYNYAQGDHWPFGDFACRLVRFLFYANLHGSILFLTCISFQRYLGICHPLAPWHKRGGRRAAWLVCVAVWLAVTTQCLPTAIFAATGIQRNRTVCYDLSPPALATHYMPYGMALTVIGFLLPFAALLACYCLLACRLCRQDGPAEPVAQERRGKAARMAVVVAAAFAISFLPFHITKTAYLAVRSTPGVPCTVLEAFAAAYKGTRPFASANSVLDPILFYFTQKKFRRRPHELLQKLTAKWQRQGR
How it was run: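 1321N1 astrocytoma cells stably expressing human P2Y6, seeded 2 days ahead and labelled 16 h with myo-[3H]inositol in serum-free inositol-free DMEM. Agonist added as five-fold concentrate in HEPES pH 7.3/HBSS with 50 mM LiCl, 30 min at 37°C. Stopped with ice-cold 50 mM formic acid. EC50 from four-parameter logistic fit; triplicates, three to six experiments; UDP reference curve.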

[5] = Ratio of EC50 for P2Y4 to EC50 for P2Y2
[6] = Ratio of EC50 for P2Y6 to EC50 for P2Y2
P2Y purinoceptor 4 [7] = biological target: T2, P2Y purinoceptor 4; assay: Agonist activity at human recombinant P2Y4 receptor expressed in human 1321N1 cells assessed as [3H]inositol phosphate production at 10 uM after 30 mins by scintillation proximity assay; format: functional, cell-based
P2Y purinoceptor 6 [8] = biological target: T3, P2Y purinoceptor 6; assay: Agonist activity at human recombinant P2Y6 receptor expressed in human 1321N1 cells assessed as [3H]inositol phosphate production at 10 uM after 30 mins by scintillation proximity assay; format: functional, cell-based
P2Y purinoceptor 2 [9] = biological target: T1, P2Y purinoceptor 2; assay: Agonist activity at human recombinant P2Y2 receptor expressed in human 1321N1 cells assessed as [3H]inositol phosphate production at 10 uM after 30 mins by scintillation proximity assay; format: functional, cell-based
P2Y purinoceptor 2 [10] = biological target: T1, P2Y purinoceptor 2; assay: Agonist activity at human P2Y2; format: functional
Oocyte = assay: Ratio of EC50 for rat P2Y2 expressed in Xenopus oocytes to EC50 for rat P2Y4 expressed in Xenopus oocytes; format: cell-based
P2Y purinoceptor 4 [11] = biological target: T2, P2Y purinoceptor 4; assay: Agonist activity at human P2Y4; format: functional

Row | SMILES | EC50 (P2Y purinoceptor 2 [1]) [nM] | EC50 (P2Y purinoceptor 4 [2]) [nM] | EC50 (P2Y purinoceptor 6 [4]) [nM] | Activity (P2Y purinoceptor 6 [8]) | other results
1 | CC(C)(C)ONc1ccn([C@@H]2O[C@H](COP(=O)(O)OP(=O)(O)OP(=O)(O)O)[C@@H](O)[C@H]2O)c(=O)n1 | 1500 | 2110 | – | – | –
2 | O=c1ccn([C@@H]2O[C@H](COP(=O)(O)OP(=O)(O)OP(=O)(O)OP(=O)(O)O[C@H]3O[C@H](CO)[C@@H](O)[C@H](F)[C@H]3O)[C@@H](O)[C@H]2O)c(=O)[nH]1 | 710 | 62 | 950 | – | Ratio EC50 (P2Y purinoceptor 2 [3]): 11.5; Ratio EC50 (1321-N1): 15.3
3 | O=c1[nH]/c(=N\OCCCc2ccccc2)ccn1[C@@H]1O[C@H](COP(=O)(O)OP(=O)(O)OP(=O)(O)O)[C@@H](O)[C@H]1O | – | – | – | – | Ratio EC50 (P2Y purinoceptor 2 [3]): 28; Ratio EC50 (1321-N1): 32
4 | O=c1ccn([C@@H]2O[C@H](COP(=O)(O)OP(=O)(O)OP(=O)(O)OP(=O)(O)O[C@H]3O[C@H](CO)[C@@H](O)[C@H](O)[C@H]3O)[C@@H](O)[C@H]2O)c(=O)[nH]1 | – | – | – | – | Ratio EC50 [5]: 7; Ratio EC50 [6]: 26
5 | O=c1ccn([C@@H]2O[C@H](COP(=O)(O)OP(=O)(O)C(Cl)(Cl)P(=O)(O)O)[C@@H](O)[C@H]2O)c(=O)[nH]1 | 9600 | – | – | < 50% | Activity (P2Y purinoceptor 4 [7]): inactive
6 | CC(=O)N[C@H]1[C@@H](OP(=O)(O)OP(=O)(O)OP(=O)(O)OP(=O)(O)OC[C@H]2O[C@@H](n3ccc(=O)[nH]c3=O)[C@H](O)[C@@H]2O)O[C@H](CO)[C@@H](O)[C@@H]1O | 1890 | 910 | 5460 | – | –
7 | O=c1ccn([C@@H]2O[C@H](COP(=O)(O)OP(=O)(O)OP(=O)(O)OP(=O)(O)Oc3cccc([N+](=O)[O-])c3)[C@@H](O)[C@H]2O)c(=O)[nH]1 | 3330 | 2540 | – | < 50% | –
8 | O=c1ccn([C@@H]2O[C@H](COP(=O)(O)OP(=O)(O)OP(=O)(O)OP(=O)(O)Oc3ccccc3)[C@@H](O)[C@H]2O)c(=O)[nH]1 | 2760 | – | – | inactive | Activity (P2Y purinoceptor 4 [7]): inactive
9 | O=c1ccn([C@@H]2O[C@H](COP(=O)(O)OP(=O)(O)OP(=O)(O)OP(=O)(O)Oc3ccc(Cl)cc3)[C@@H](O)[C@H]2O)c(=O)[nH]1 | 6600 | – | – | – | –
10 | O=c1ccn([C@@H]2O[C@H](COP(=O)(O)OP(=O)(O)OP(=O)(O)OP(=O)(O)O)[C@@H](O)[C@H]2O)c(=O)[nH]1 | 3900 | 7300 | – | – | –
11 | O=c1ccn([C@@H]2O[C@H](COP(=O)(O)OP(=O)(O)OP(=O)(O)OP(=O)(O)O[C@H]3O[C@H](CO)[C@@H](F)[C@H](O)[C@H]3O)[C@@H](O)[C@H]2O)c(=O)[nH]1 | 620 | 220 | 1640 | – | –
12 | O=c1ccn([C@@H]2O[C@H](COP(=O)(O)OP(=O)(O)OP(=O)(O)OP(=O)(O)O[C@H]3O[C@H](CO)[C@@H](O)[C@H](O)[C@@H]3O)[C@@H](O)[C@H]2O)c(=O)[nH]1 | 3720 | 4480 | 12100 | – | –
13 | O=c1ccn([C@@H]2O[C@H](COP(=O)(O)OP(=O)(O)OP(=O)(O)OP(=O)(O)O[C@H]3O[C@H](CO)[C@H](O)[C@H](O)[C@H]3O)[C@@H](O)[C@H]2O)c(=O)[nH]1 | 940 | – | – | – | –
14 | O=c1ccn([C@@H]2O[C@H](COP(=O)(O)OP(=O)(O)OP(=O)(O)OP(=O)(O)Oc3cccc(Cl)c3)[C@@H](O)[C@H]2O)c(=O)[nH]1 | 840 | – | 3690 | – | Activity (P2Y purinoceptor 4 [7]): inactive
15 | COc1cccc(OP(=O)(O)OP(=O)(O)OP(=O)(O)OP(=O)(O)OC[C@H]2O[C@@H](n3ccc(=O)[nH]c3=O)[C@H](O)[C@@H]2O)c1 | – | – | – | < 50% | Activity (P2Y purinoceptor 4 [7]): inactive; Activity (P2Y purinoceptor 2 [9]): < 50%
16 | [N-]=[N+]=N[C@@H]1[C@H](O)[C@@H](COP(=O)(O)OP(=O)(O)OP(=O)(O)O)O[C@H]1n1ccc(=O)[nH]c1=O | – | – | – | – | EC50 (P2Y purinoceptor 2 [10]): 5000 nM

Row | SMILES | EC50 (P2Y purinoceptor 2 [1]) [nM] | EC50 (P2Y purinoceptor 4 [2]) [nM] | EC50 (P2Y purinoceptor 6 [4]) [nM] | Activity (P2Y purinoceptor 6 [8]) | other results
17 | COc1ccc(OP(=O)(O)OP(=O)(O)OP(=O)(O)OP(=O)(O)OC[C@H]2O[C@@H](n3ccc(=O)[nH]c3=O)[C@H](O)[C@@H]2O)cc1 | – | – | – | < 50% | Activity (P2Y purinoceptor 4 [7]): < 50%; Activity (P2Y purinoceptor 2 [9]): < 50%
18 | O=c1ccn([C@@H]2O[C@H](COP(=O)(O)OP(=O)(O)OP(=O)(O)OP(=O)(O)Oc3ccc([N+](=O)[O-])cc3)[C@@H](O)[C@H]2O)c(=O)[nH]1 | 4850 | – | – | < 50% | Activity (P2Y purinoceptor 4 [7]): < 50%
19 | O=c1ccn([C@@H]2O[C@H](COP(=O)(O)OP(=O)(O)OP(=O)(O)O)[C@@H](O)[C@H]2O)c(=O)[nH]1 [URIDINE TRIPHOSPHATE] | 55 | 80 | – | – | –
20 | CONc1ccn([C@@H]2O[C@H](COP(=O)(O)OP(=O)(O)OP(=O)(O)OP(=O)(O)O[C@H]3O[C@H](CO)[C@@H](O)[C@H](F)[C@H]3O)[C@@H](O)[C@H]2O)c(=O)n1 | 500 | 310 | 1440 | – | –
21 | O=c1ccn([C@@H]2O[C@H](COP(=O)(O)OP(=O)(O)C(Cl)(Cl)P(=O)(O)OP(=O)(O)O[C@H]3O[C@H](CO)[C@@H](O)[C@H](O)[C@H]3O)[C@@H](O)[C@H]2O)c(=O)[nH]1 | – | – | – | inactive | Activity (P2Y purinoceptor 4 [7]): inactive; Activity (P2Y purinoceptor 2 [9]): < 50%
22 | O=P(O)(O)OP(=O)(O)OP(=O)(O)OC[C@H]1O[C@@H](n2cnc3c(O)ncnc32)[C@H](O)[C@@H]1O | – | – | – | – | Ratio EC50 (Oocyte): 13
23 | O=c1[nH]/c(=N\OCc2ccccc2)ccn1[C@@H]1O[C@H](COP(=O)(O)OP(=O)(O)OP(=O)(O)OP(=O)(O)O[C@H]2O[C@H](CO)[C@@H](O)[C@H](F)[C@H]2O)[C@@H](O)[C@H]1O | 2640 | 670 | 7510 | – | –
24 | O=c1nc(NOCCCc2ccccc2)ccn1[C@@H]1O[C@H](COP(=O)(O)OP(=O)(O)OP(=O)(O)O)[C@@H](O)[C@H]1O | 640 | 23 | 740 | – | –
25 | O=c1ccn([C@@H]2O[C@H](COP(=O)(O)OP(=O)(O)C(Cl)(Cl)P(=O)(O)O)[C@@H](O)[C@H]2O)c(=S)[nH]1 | – | – | – | inactive | Activity (P2Y purinoceptor 4 [7]): inactive
26 | O=c1ccn([C@@H]2O[C@H](COP(=O)(O)OP(=O)(O)OP(=O)(O)OP(=O)(O)O[C@H]3OC[C@@H](O)[C@H](O)[C@H]3O)[C@@H](O)[C@H]2O)c(=O)[nH]1 | 2770 | 620 | 4900 | – | –
27 | O=c1ccn([C@@H]2O[C@H](COP(=O)(O)OP(=O)(O)OP(=O)(O)OP(=O)(O)O[C@H]3O[C@H](CO)[C@@H](O)[C@@H](O)[C@H]3O)[C@@H](O)[C@H]2O)c(=O)[nH]1 | 770 | 183 | 1170 | – | –
28 | O=c1ccn([C@@H]2O[C@H](COP(=O)(O)OP(=O)(O)OP(=O)(O)OP(=O)(O)O[C@H]3O[C@H](CO)[C@@H](O)[C@H](O)[C@H]3F)[C@@H](O)[C@H]2O)c(=O)[nH]1 | – | – | – | < 50% | Activity (P2Y purinoceptor 4 [7]): < 50%; Activity (P2Y purinoceptor 2 [9]): < 50%
29 | CC(C)(C)O/N=c1/ccn([C@@H]2O[C@H](COP(=O)(O)OP(=O)(O)OP(=O)(O)O)[C@@H](O)[C@H]2O)c(=O)[nH]1 | – | – | – | < 50% | –
30 | O=c1ccn([C@@H]2O[C@H](COP(=O)(O)OP(=O)(O)OP(=O)(O)OP(=O)(O)OC[C@H]3O[C@@H](n4ccc(=O)[nH]c4=O)[C@H](O)[C@@H]3O)[C@@H](O)[C@H]2O)c(=O)[nH]1 [DIQUAFOSOL TETRASODIUM] | – | – | – | – | EC50 (P2Y purinoceptor 4 [11]): 870 nM
31 | O=C(O)[C@H]1O[C@H](OP(=O)(O)OP(=O)(O)OP(=O)(O)OP(=O)(O)OC[C@H]2O[C@@H](n3ccc(=O)[nH]c3=O)[C@H](O)[C@@H]2O)[C@H](O)[C@@H](O)[C@@H]1O | 490 | 227 | 1650 | – | –
32 | O=c1[nH]/c(=N\OCCc2ccccc2)ccn1[C@@H]1O[C@H](COP(=O)(O)OP(=O)(O)OP(=O)(O)O)[C@@H](O)[C@H]1O | – | – | – | – | Ratio EC50 (P2Y purinoceptor 2 [3]): 16; Ratio EC50 (1321-N1): 17
